According to ChEMBL document CHEMBL2010704 (J Med Chem, 2012):
pIC50: −log10 of the molar value. Activity calls are given as the source filed them. No cut-off for these calls is given here.

Legend:
[1] = biological target: T1, P-glycoprotein (ABCB1) (Homo sapiens, UniProt P08183); experiment: Inhibition of P-glycoprotein/ABCB1-mediated mitoxantrone efflux in HEK293 cells at 1 uM by flow cytometry relative to 5 uM of GF120918; format: cell-based; conditions: HEK293 cells with P-glycoprotein/ABCB1-mediated efflux, probe mitoxantrone
T1 sequence (P08183 whole entry): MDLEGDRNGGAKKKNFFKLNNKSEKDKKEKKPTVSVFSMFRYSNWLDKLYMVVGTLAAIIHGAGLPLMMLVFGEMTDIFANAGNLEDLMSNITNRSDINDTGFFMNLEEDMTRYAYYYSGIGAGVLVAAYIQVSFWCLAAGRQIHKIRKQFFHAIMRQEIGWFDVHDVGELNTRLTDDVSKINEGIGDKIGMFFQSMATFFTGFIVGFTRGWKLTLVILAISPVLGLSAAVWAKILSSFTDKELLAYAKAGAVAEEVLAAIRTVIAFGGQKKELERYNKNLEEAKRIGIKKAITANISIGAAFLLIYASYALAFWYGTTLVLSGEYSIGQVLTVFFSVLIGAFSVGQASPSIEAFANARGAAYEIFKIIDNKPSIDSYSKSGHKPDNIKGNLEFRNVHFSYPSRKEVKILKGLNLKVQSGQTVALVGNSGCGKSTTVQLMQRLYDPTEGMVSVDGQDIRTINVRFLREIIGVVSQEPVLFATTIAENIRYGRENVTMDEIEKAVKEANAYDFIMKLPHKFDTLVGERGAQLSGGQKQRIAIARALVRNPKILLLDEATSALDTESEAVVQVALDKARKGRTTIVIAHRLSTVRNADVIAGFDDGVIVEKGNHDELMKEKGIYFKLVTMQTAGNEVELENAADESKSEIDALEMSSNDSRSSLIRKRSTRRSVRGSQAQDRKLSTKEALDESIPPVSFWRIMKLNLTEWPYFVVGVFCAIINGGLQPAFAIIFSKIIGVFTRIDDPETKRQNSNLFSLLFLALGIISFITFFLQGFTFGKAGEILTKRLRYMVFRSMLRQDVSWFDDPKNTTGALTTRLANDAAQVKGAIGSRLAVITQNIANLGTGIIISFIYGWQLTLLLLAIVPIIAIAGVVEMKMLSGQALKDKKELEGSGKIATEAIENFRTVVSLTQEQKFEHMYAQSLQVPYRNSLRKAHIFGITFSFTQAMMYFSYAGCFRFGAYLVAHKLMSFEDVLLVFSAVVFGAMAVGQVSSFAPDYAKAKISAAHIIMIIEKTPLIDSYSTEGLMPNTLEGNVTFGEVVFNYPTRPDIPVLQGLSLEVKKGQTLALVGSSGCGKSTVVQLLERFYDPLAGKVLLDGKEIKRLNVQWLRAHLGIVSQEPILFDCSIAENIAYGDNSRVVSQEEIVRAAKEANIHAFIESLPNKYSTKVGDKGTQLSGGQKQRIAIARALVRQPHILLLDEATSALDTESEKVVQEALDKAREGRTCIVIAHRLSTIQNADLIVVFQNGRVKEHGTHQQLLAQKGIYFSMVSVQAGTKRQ

[2] = biological target: T2, Broad substrate specificity ATP-binding cassette transporter ABCG2 (Homo sapiens, UniProt Q9UNQ0); experiment: Inhibition of ABCG2-mediated mitoxantrone efflux in HEK293 cells by flow cytometry; format: cell-based
T2 sequence (Q9UNQ0 whole entry): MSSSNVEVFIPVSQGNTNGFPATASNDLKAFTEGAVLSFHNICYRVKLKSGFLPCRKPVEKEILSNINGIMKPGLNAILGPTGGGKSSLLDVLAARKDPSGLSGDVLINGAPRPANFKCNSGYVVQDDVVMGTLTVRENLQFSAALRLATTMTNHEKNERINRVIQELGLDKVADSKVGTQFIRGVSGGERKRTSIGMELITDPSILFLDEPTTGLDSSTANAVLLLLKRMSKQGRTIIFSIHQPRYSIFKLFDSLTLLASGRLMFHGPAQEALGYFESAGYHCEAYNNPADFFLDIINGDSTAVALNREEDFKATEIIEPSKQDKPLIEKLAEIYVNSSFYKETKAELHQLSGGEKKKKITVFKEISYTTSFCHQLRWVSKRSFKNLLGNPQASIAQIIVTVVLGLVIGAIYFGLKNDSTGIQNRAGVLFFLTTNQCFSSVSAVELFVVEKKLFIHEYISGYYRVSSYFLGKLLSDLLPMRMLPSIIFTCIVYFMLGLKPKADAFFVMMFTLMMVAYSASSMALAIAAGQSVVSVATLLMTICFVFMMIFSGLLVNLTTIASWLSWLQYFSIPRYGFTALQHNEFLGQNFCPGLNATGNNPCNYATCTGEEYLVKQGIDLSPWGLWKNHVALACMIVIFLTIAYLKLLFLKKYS
In short: (§1)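 HEK293-ABCG2 cells seeded at 1 × 10^5 cells/well and grown 48 h, then loaded with 5 μM mitoxantrone for 30 min at 37 °C with or without compound. Cells washed in PBS and trypsinized; intracellular fluorescence read by flow cytometry on at least 10,000 events.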

[3] = Cytotoxicity against human HEK293 cells transfected with ABCG2 after 72 hrs by MTT assay; format: ADME, cell-based; conditions: read-out: IG50
In short: (§2)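 HEK293-ABCG2 cells (DMEM high glucose, 10% FBS, 0.75 mg/mL G418) seeded at 1 × 10^4 cells/well, left overnight, then exposed to increasing compound concentrations (up to 100 μM) for 72 h at 37 °C, 5% CO2. Viability read by MTT colorimetric assay and expressed as % of control cells in medium with 0.1% DMSO (v/v).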

[4] = biological target: T1, P-glycoprotein (ABCB1); experiment: Inhibition of P-glycoprotein/ABCB1-mediated mitoxantrone efflux in HEK293 cells at 5 uM by flow cytometry relative to 5 uM of GF120918; format: cell-based; conditions: HEK293 cells with P-glycoprotein/ABCB1-mediated efflux, probe mitoxantrone
[5] = biological target: MRP1 (ABCC1) (Homo sapiens, UniProt P33527); experiment: Inhibition of MRP1/ABCC1-mediated calcein efflux in HEK293 cells at 1 uM by flow cytometry relative to untreated control; format: cell-based; conditions: HEK293 cells with MRP1/ABCC1-mediated efflux, probe calcein
MRP1 (ABCC1), sequence (P33527 whole entry): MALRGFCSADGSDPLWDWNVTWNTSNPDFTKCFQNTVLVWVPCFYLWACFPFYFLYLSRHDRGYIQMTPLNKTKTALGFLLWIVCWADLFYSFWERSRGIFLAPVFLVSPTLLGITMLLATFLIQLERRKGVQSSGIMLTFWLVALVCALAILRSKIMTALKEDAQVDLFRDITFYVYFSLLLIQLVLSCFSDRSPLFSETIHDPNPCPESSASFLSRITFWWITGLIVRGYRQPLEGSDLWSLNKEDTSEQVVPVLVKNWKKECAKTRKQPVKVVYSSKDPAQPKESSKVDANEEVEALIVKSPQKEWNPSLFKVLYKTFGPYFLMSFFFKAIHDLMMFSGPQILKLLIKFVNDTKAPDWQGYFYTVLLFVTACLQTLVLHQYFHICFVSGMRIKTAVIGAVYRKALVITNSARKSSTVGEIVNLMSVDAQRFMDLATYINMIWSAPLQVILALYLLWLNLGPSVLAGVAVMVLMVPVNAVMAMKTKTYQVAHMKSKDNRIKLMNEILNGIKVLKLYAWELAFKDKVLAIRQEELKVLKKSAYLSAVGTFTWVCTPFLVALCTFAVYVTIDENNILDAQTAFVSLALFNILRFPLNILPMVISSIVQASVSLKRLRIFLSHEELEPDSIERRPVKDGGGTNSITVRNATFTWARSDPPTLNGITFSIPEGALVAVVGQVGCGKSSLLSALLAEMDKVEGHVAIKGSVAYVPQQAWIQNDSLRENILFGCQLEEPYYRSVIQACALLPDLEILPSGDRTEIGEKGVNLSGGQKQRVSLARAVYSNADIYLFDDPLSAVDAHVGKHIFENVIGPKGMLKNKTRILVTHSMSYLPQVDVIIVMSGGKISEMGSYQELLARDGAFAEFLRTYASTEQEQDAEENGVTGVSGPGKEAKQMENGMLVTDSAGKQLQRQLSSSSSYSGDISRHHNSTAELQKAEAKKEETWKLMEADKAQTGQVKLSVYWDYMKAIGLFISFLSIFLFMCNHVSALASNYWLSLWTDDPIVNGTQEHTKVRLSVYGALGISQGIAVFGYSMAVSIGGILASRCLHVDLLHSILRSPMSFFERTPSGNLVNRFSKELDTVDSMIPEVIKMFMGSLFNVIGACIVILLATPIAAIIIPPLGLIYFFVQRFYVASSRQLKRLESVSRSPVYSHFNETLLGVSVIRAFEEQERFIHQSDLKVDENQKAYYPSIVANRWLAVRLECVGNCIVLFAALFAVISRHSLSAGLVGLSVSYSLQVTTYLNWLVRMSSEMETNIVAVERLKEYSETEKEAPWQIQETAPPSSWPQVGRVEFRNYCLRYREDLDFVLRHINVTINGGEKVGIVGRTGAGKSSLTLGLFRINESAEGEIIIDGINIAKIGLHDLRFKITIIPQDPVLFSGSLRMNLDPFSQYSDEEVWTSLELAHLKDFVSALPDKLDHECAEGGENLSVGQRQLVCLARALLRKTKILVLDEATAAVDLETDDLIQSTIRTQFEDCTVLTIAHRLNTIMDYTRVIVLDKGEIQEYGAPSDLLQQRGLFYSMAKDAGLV

[6] = test system: P-glycoprotein 1 (Homo sapiens); experiment: Inhibition of P-glycoprotein/ABCB1-mediated mitoxantrone efflux in HEK293 cells at 5 uM by flow cytometry relative to untreated control; conditions: HEK293 cells with P-glycoprotein/ABCB1-mediated efflux, probe mitoxantrone
[7] = test system: HEK293; experiment: Cytotoxicity against human HEK293 cells transfected with ABCG2 at 10 uM after 72 hrs by MTT assay; format: ADME, cell-based; conditions: hek293, 72 h; in short: as §2
[8] = biological target: T3, ABCG2 (Homo sapiens, UniProt Q9UNQ0); experiment: Inhibition of ABCG2-mediated mitoxantrone efflux in HEK293 cells at 5 uM by flow cytometry relative to 5 uM of GF120918; format: cell-based; conditions: HEK293 cells with ABCG2-mediated efflux, probe mitoxantrone
T3 sequence (Q9UNQ0 whole entry): T2 sequence (Q9UNQ0 whole entry)
In short: as §1, with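 “events. […] IC50 from a concentration range; mean ± SD, n ≥ 3.” for “events.”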

[9] = biological target: T3, ABCG2; experiment: Inhibition of ABCG2-mediated mitoxantrone efflux in HEK293 cells at 1 uM by flow cytometry relative to 5 uM of GF120918; format: cell-based; conditions: HEK293 cells with ABCG2-mediated efflux, probe mitoxantrone
In short: as §1, with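 “events. […] IC50 from a concentration range; mean ± SD, n ≥ 3.” for “events.”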

[10] = test system: HEK293; experiment: Effect on ABCG2 expression in human HEK293 cells at 0.2 to 10 uM after 72 hrs by Western blotting analysis; format: functional, cell-based
[11] = test system: HEK293; experiment: Drug uptake in human HEK293 cells transfected with ABCG2 after 30 mins by LC-ESI-MS/MS analysis relative to control; format: ADME, cell-based; conditions: hek293, 0.5 h
[12] = biological target: T2, Broad substrate specificity ATP-binding cassette transporter ABCG2; experiment: Noncompetitive inhibition of ABCG2 expressed in HEK293 cells in presence of mitoxantrone; format: cell-based
[13] = test system: HEK293; experiment: Drug uptake in human HEK293 cells transfected with ABCG2 after 30 mins by LC-ESI-MS/MS analysis in presence of GF120918 relative to control; format: ADME, cell-based; conditions: hek293, 0.5 h
[14] = biological target: T2, Broad substrate specificity ATP-binding cassette transporter ABCG2; experiment: Inhibition of ABCG2 expressed in human HEK293 assessed as potentiation of mitoxantrone-mediated cytotoxicity at 0.2 uM after 72 hrs by MTT assay relative to control; format: cell-based; conditions: hek293, 72 h
In short: (§3)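 Chemosensitization: HEK293-ABCG2 cells seeded at 1 × 10^4 cells/well, left overnight, then co-treated for 72 h at 37 °C, 5% CO2 with compound plus increasing mitoxantrone or SN-38 (0−0.5 μM). Viability measured by MTT and expressed as % of untreated control. Mean ± SD from at least three independent experiments, each in triplicate.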

[15] = biological target: T2, Broad substrate specificity ATP-binding cassette transporter ABCG2; experiment: Inhibition of ABCG2 expressed in human HEK293 assessed as potentiation of SN-38-mediated cytotoxicity at 0.2 uM after 72 hrs by MTT assay relative to control; format: cell-based; conditions: hek293, 72 h; in short: as §3
[16] = test system: HEK293; experiment: Drug metabolism in human HEK293 cells transfected with ABCG2 at 0.2 to 1 uM after 72 hrs; format: ADME, cell-based; conditions: hek293, 72 h
[17] = test system: ABCG2; experiment: Therapeutic index, ratio of GI50 for human HEK293 cells transfected with ABCG2 to IC50 for ABCG2-mediated mitoxantrone efflux in HEK293 cells; format: cell-based; conditions: HEK293 cells transfected with ABCG2, probe mitoxantrone
In short: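 Therapeutic index is IG50 for cytotoxicity (72-h MTT in HEK293-ABCG2 cells) divided by IC50 for inhibition of ABCG2-mediated mitoxantrone efflux measured by flow cytometry.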

[18] = test system: HEK293; experiment: Cytotoxicity against human control HEK293 cells assessed as cell death at 100 uM after 72 hrs by MTT assay; conditions: hek293, 72 h

SMILES | inhibition at 1 µM [1] | pIC50 [2] | inhibition at 5 µM [4] | inhibition at 1 µM [5] | inhibition at 5 µM [6] | inhibition at 5 µM [8] | inhibition at 1 µM [9] | other results
COc1ccc2[nH]cc(CCNC(=O)c3cc(=O)c4c(OCc5ccccc5)cccc4o3)c2c1 | -9.11% | 6.74 | -19.4% | 1.91% | 5.14% |  |  | GI50 at 72 h [3]: 35000 nM; Activity [7]: Non-toxic
O=C(c1cc(=O)c2c(OCc3ccccc3)cccc2o1)N1CCN(c2ccccn2)CC1 |  |  |  |  |  | 46.2% | 18.1% | 
COc1ccc(CCNC(=O)c2cc(=O)c3c(OCCc4ccc(OC)c(OC)c4)cccc3o2)cc1OC | -16.6% | 6.33 | -0.11% | 5.57% | 10.8% |  |  | 
COc1ccc(CCNC(=O)c2cc(=O)c3c(OCc4ccccc4)cccc3o2)cc1OC | -25.5% |  | -22.9% | 10.8% |  |  |  | Activity [10]: inactive; Drug uptake [11]: Not Active; GI50 at 72 h [3]: 60000 nM; inhibition (INH) [12]: Active; Drug uptake [13]: Not Active; Activity [7]: 35%
COc1ccc2[nH]cc(CCNC(=O)c3cc(=O)c4c(OCc5ccc(Br)cc5)cccc4o3)c2c1 | -1.75% | 6.96 | -16.1% | 2.58% | 2.86% |  |  | inhibition (INH) [14]: Active; Activity [10]: inactive; inhibition (INH) [15]: Active; Drug uptake [11]: Not Active; inhibition (INH) [12]: Active; Drug metabolism [16]: Not Active; selectivity ratio [17]: 2000; Drug uptake [13]: Not Active; Activity [18]: < 25%
COc1ccc2[nH]cc(CCNC(=O)c3cc(=O)c4c(OCCc5ccccc5)cccc4o3)c2c1 | -14% | 6.80 | -14.8% | 2.36% | 5.12% |  |  | 
O=C(O)c1cc(=O)c2c(O)cccc2o1 |  |  |  |  |  | -2% | -1.2% | 
O=C(c1cc(=O)c2c(OCc3ccccc3)cccc2o1)N1CCN(c2ccccc2)CC1 |  |  |  |  |  | 66.1% | 21.3% | 
CC(C)=CCc1c(O)cc2oc(-c3ccccc3)cc(=O)c2c1O |  |  |  |  |  |  |  | selectivity ratio [17]: 40
O=C(c1cc(=O)c2c(OCc3ccccc3)cccc2o1)N1CCN(Cc2ccccc2)CC1 |  |  |  |  |  | 48.3% | 16.5% | 
COc1ccc(CCNC(=O)c2cc(=O)c3c(O)cccc3o2)cc1OC | -20.5% |  | -29% | 3.37% | 5.47% | 62.5% | 34.4% | 
O=C(c1cc(=O)c2c(O)cccc2o1)N1CCN(c2ccccc2)CC1 |  |  |  |  |  | 9.8% | 5.5% | 
COc1ccc(CCOc2cccc3oc(C(=O)O)cc(=O)c23)cc1OC |  |  |  |  |  | 26.7% | 6.1% | 
COc1ccc2c3c([nH]c2c1)[C@H](CC(C)C)N1C(=O)[C@H](CCC(=O)OC(C)(C)C)NC(=O)[C@@H]1C3 |  |  |  |  |  |  |  | GI50 at 72 h [3]: 18000 nM
COc1ccc2[nH]cc(CCNC(=O)c3cc(=O)c4c(OCc5ccc(C)cc5)cccc4o3)c2c1 | -4.29% | 6.70 | -21.9% | 1.13% | 3.09% |  |  | 
